Where “and” joins values, the source holds several entries; their conditions need not be identical. Identical values can stand only once. Entries after “also recorded” stand apart in the source; their conditions may differ. Like-named read-outs stand apart in the source and are kept apart here.
What was measured:
[1] = molecular target: PpADT-Gmut^62; assay: Inhibition of PDT activity by Phe, mutant enzyme; format: biochemical, Pinus pinaster; settings: read-out: IC50 (μM) for Phe; PDT reaction, 1 mM of substrate (Ppa); Thr303→Ala, Leu304→His
Method in brief: (§1)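 Ni-purified His-tagged mutants, expressed in E. coli BL21 DE3 RIL, were assayed for PDT activity. About 5 µg protein in 50 mM Tris pH 8.0 was preincubated 5 min at 30°C with varying Phe. Reactions were started with 1 mM prephenate, stopped with 2 M NaOH and read at 321 nm against a phenylpyruvate calibration. Runs were in triplicate, linear ≥5 min, with IC50 obtained by kinetic fitting.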

[2] = molecular target: PpADT-Gmut^16; assay: Inhibition of PDT activity by Phe, mutant enzyme; format: biochemical, Pinus pinaster; settings: read-out: IC50 (μM) for Phe; PDT reaction, 1 mM of substrate (Ppa); Ala316→Ser, Val317→Ala
Method in brief: as §1

[3] = test system: PpADT-G; assay: Inhibition of ADT activity by Phe, recombinant enzyme; format: biochemical, Pinus pinaster
Method in brief: (§2)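 The Pinus pinaster ADT was used either as wild-type or as chimeras made by fusion PCR. It was His-tagged without the transit peptide, expressed in E. coli BL21 DE3 RIL and Ni-purified. About 1 µg of protein in 50 mM Tris pH 8.0 was preincubated 5 min with a range of Phe concentrations. Reaction started with 0.1 mM Agn at 30°C and was stopped with methanol. Phe product was quantified by UPLC/MS, with linearity checked over ≥5 min. At least duplicate; IC50 from kinetic fitting.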

[4] = test system: PpADT-Gmut^8; assay: Effect of 100 μM Phe over ADT activity, mutant enzyme; format: biochemical, Pinus pinaster; settings: Phe at 100 µM
Method in brief: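 His-tagged recombinant mutant enzyme without its transit peptide, expressed in E. coli BL21 DE3 RIL and Ni-purified. About 1 µg protein in 50 mM Tris pH 8.0 was preincubated 5 min at 30°C with 100 µM Phe. Arogenate was added to start the reaction, and methanol stopped it. Phe formed was quantified by UPLC/MS against a pure-Phe calibration. Activity is relative to the no-Phe control; error bars sd.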

[5] = molecular target: PpADT-Cmut^1; assay: Inhibition of ADT activity by Phe, chimeric enzyme; format: biochemical, Pinus pinaster; settings: read-out: ADT IC50 (μM of Phe), 0.1 mM of Agn
Method in brief: as §2

[6] = test system: Orysa4G33390; assay: Effect of 100 μM Phe over ADT activity, recombinant type-II ADT; format: biochemical, O. sativa; settings: 100 µM of Phe, 100 µM of substrate (Agn)
Method in brief: (§3)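 Type-I or type-II plant ADT ORFs were cloned from cDNA into pET30b without the putative plastid transit peptide and with a C-terminal His tag. Proteins were expressed in E. coli BL21 DE3 RIL (0.5 mM IPTG, 18–20 h at 12°C) and Ni-purified. About 1 µg was preincubated 5 min with 100 µM Phe in 50 mM Tris pH 8.0. Reaction started with 100 µM Agn at 30°C and was stopped with methanol. Phe formed was quantified by UPLC/MS. Activity is relative to the no-Phe control (100%); triplicate.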

[7] = test system: plastidial CM; settings: read-out: IC50, inhibition of plastidial CM by Phe; ref Kroll et al., 2017; cited from earlier work
[8] = molecular target: PpADT-Gmut^102; assay: Inhibition of PDT activity by Phe, mutant enzyme; format: biochemical, Pinus pinaster; settings: read-out: IC50 (μM) for Phe; PDT reaction, 1 mM of substrate (Ppa); Leu320→Phe
Method in brief: (§4)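 PpADT-G point mutants were made by site-directed mutagenesis, expressed His-tagged in E. coli BL21 DE3 RIL and Ni-purified. About 5 µg of protein in 50 mM Tris pH 8.0 was preincubated 5 min with varying Phe. The PDT reaction started with 1 mM Ppa at 30°C and was stopped with 2 M NaOH. Phenylpyruvate was read by absorbance at 321 nm against a phenylpyruvate calibration. Triplicate; IC50 was fitted.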

[9] = molecular target: AtADT1 (Arabidopsis thaliana, UniProt Q9SA96); assay: Effect of 100 μM Phe over ADT activity, recombinant type-I ADT; format: biochemical, A. thaliana; settings: 100 µM of Phe, 100 µM of substrate (Agn), compared to control (absence of Phe)
Method in brief: as §3

[10] = test system: Zeama2G125923; assay: Effect of 100 μM Phe over ADT activity, recombinant type-II ADT; format: biochemical, Zea mays; settings: 100 µM of Phe, 100 µM of substrate (Agn)
Method in brief: as §3

[11] = molecular target: PpADT-Gmut^103; assay: Inhibition of PDT activity by Phe, mutant enzyme; format: biochemical, Pinus pinaster; settings: read-out: IC50 (μM) for Phe; PDT reaction, 1 mM of substrate (Ppa); Asn324→Ser
Method in brief: as §4

[12] = molecular target: PpADT-C; assay: Inhibition of ADT activity by Phe, recombinant enzyme; format: biochemical, Pinus pinaster; settings: read-out: ADT IC50 (μM of Phe), 0.1 mM of Agn
Method in brief: as §2

[13] = test system: Niben8991; assay: Effect of 100 μM Phe over ADT activity, recombinant type-I ADT; format: biochemical, Nicotiana benthamiana; settings: 100 µM of Phe, 100 µM of substrate (Agn), compared to control (absence of Phe)
Method in brief: as §3

[14] = test system: Cucsa52640; assay: as above; format: biochemical, Cucumis sativus; settings: 100 µM of Phe, 100 µM of substrate (Agn), compared to control (absence of Phe)
Method in brief: as §3

[15] = molecular target: PpADT-Gmut^11; assay: Inhibition of PDT activity by Phe, mutant enzyme; format: biochemical, Pinus pinaster; settings: read-out: IC50 (μM) for Phe; PDT reaction, 1 mM of substrate (Ppa); Ala314→Val
Method in brief: as §4

[16] = molecular target: plastidial CM; settings: read-out: Ki, inhibition of plastidial CM by Phe; ref Benesova and Bode, 1992; cited from earlier work
[17] = molecular target: PpADT-Gmut^13; assay: Inhibition of PDT activity by Phe, mutant enzyme; format: biochemical, Pinus pinaster; settings: read-out: IC50 (μM) for Phe; PDT reaction, 1 mM of substrate (Ppa); Val317→Ala
Method in brief: as §4

[18] = molecular target: AtADT4 (Arabidopsis thaliana, UniProt O22241); assay: Effect of 100 μM Phe over ADT activity, recombinant type-II ADT; format: biochemical, A. thaliana; settings: 100 µM of Phe, 100 µM of substrate (Agn)
Method in brief: as §3

[19] = test system: Potri4G188100; assay: as above; format: biochemical, P. trichocarpa; settings: 100 µM of Phe, 100 µM of substrate (Agn)
Method in brief: as §3

[20] = molecular target: PpADT-Gmut^10; assay: Inhibition of PDT activity by Phe, mutant enzyme; format: biochemical, Pinus pinaster; settings: read-out: IC50 (μM) for Phe; PDT reaction, 1 mM of substrate (Ppa); Leu320→Phe, Asn324→Ser
Method in brief: as §1

[21] = molecular target: PpADT-Gmut^1; assay: Inhibition of ADT activity by Phe, chimeric enzyme; format: biochemical, Pinus pinaster; settings: read-out: ADT IC50 (μM of Phe), 0.1 mM of Agn
Method in brief: as §2

[22] = test system: PpADT-Gmut^1; assay: Inhibition of PDT activity by Phe, chimeric enzyme; format: biochemical, Pinus pinaster
Method in brief: (§5)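 PDT reaction: about 5 µg of His-tagged, Ni-purified Pinus pinaster ADT (wild-type or fusion-PCR chimera) in 50 mM Tris pH 8.0 was preincubated 5 min with Phe. The reaction started with 1 mM Ppa at 30°C; Ppa content was first verified by HCl conversion. It was stopped with 2 M NaOH and left ≥10 min at room temperature. Phenylpyruvate was read at 321 nm against a calibration curve. At least duplicate; IC50, Ki and inhibition type came from kinetic fitting.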

[23] = molecular target: PpADT-Gmut^9; assay: Inhibition of PDT activity by Phe, mutant enzyme; format: biochemical, Pinus pinaster; settings: read-out: IC50 (μM) for Phe; PDT reaction, 1 mM of substrate (Ppa); Ala314→Val, Ala316→Ser, Val317→Ala
Method in brief: as §1

[24] = test system: PpADT-G; assay: Inhibition of PDT activity by Phe, recombinant enzyme; format: biochemical, Pinus pinaster
Method in brief: as §5

[25] = molecular target: PpADT-Gmut^8; assay: Inhibition of PDT activity by Phe, mutant enzyme; format: biochemical, Pinus pinaster; settings: read-out: IC50 (μM) for Phe; PDT reaction, 1 mM of substrate (Ppa); Pro308→Thr, Gly309→Ser
Method in brief: as §1

[26] = test system: Potri11G4700; assay: Effect of 100 μM Phe over ADT activity, recombinant type-I ADT; format: biochemical, Populus trichocarpa; settings: 100 µM of Phe, 100 µM of substrate (Agn), compared to control (absence of Phe)
Method in brief: as §3

[27] = test system: PpADT-Cmut^1; assay: Inhibition of PDT activity by Phe, chimeric enzyme; format: biochemical, Pinus pinaster
Method in brief: as §5

[28] = molecular target: PpADT-Gmut^12; assay: Inhibition of PDT activity by Phe, mutant enzyme; format: biochemical, Pinus pinaster; settings: read-out: IC50 (μM) for Phe; PDT reaction, 1 mM of substrate (Ppa); Ala316→Ser
Method in brief: as §4

[29] = test system: ADT activity; settings: read-out: IC50 for ADT activity; crude plant extracts; ref Jung et al., 1986; cited from earlier work
[30] = test system: PpADT-C; assay: Inhibition of PDT activity by Phe, recombinant enzyme; format: biochemical, Pinus pinaster
Method in brief: as §5

[31] = molecular target: plastidial CM; settings: read-out: Ki, inhibition of plastidial CM by Phe; ref Kuroki and Conn, 1988; cited from earlier work
[32] = molecular target: PpADT-Gmut^6; assay: Inhibition of PDT activity by Phe, mutant enzyme; format: biochemical, Pinus pinaster; settings: read-out: IC50 (μM) for Phe; PDT reaction, 1 mM of substrate (Ppa); Thr303→Ala, Leu304→Gln
Method in brief: as §1

[33] = test system: plastidial CM; settings: read-out: IC50, inhibition of plastidial CM by Phe; ref Westfall et al., 2014; cited from earlier work
[34] = read-out: PDT IC50 (μM of Phe), 1 mM of Ppa

AtADT1, sequence (Q9SA96 49-392): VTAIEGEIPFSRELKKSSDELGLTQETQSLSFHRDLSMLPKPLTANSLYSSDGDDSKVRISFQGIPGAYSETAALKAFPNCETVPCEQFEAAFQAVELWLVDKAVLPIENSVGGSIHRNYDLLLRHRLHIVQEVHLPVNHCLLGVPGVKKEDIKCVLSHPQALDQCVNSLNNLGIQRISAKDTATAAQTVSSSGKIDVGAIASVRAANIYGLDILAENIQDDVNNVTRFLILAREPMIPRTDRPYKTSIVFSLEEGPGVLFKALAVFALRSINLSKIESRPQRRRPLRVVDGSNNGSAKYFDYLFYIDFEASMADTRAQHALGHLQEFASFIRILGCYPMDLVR
AtADT4, sequence (O22241 35-424): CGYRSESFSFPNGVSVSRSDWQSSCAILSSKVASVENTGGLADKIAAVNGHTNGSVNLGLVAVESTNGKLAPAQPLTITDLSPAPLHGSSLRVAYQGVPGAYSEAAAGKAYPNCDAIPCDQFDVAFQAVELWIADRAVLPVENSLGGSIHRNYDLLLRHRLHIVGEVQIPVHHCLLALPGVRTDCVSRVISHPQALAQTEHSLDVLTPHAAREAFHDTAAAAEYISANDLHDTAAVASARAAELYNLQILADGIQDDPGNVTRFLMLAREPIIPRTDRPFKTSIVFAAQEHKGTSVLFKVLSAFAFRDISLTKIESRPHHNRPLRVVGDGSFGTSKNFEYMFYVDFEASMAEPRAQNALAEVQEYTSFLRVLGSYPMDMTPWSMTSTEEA

## N[C@@H](Cc1ccccc1)C(=O)O [Phe, phenylalanine]
[1]
  IC50: 333.5 ± 3.1 µM
[2]
  IC50: 17.2 ± 0.2 µM
[3]; 100 µM of Phe
  ADT activity at 100 µM of Phe: mostly inactive
[3]; read-out: ADT IC50 (μM of Phe), ADT activity, 0.1 mM of Agn
  IC50: 27.6 ± 1.5 µM
[4]
  Phe-mediated inhibition of ADT activity compared to the wild-type: more resistant to inhibition than the wild-type
[5]
  IC50: ~52.8 µM and 52.8 µM
[6]
  effect on ADT activity: not substantially affected
[7]
  IC50: 82 µM
[8]
  IC50: 135.4 ± 0.7 µM
[9]
  decrease in ADT activity: > 90%
[10]
  effect on ADT activity: not substantially affected
[11]
  IC50: 234 ± 4.9 µM
[12]
  IC50: > 100 µM
[13]
  decrease in ADT activity: > 90%
[14]
  decrease in ADT activity: > 90%
[15]
  IC50: 14.6 ± 2.3 µM
[16]
  Ki: 1100 µM
[17]
  IC50: 23.6 ± 1.4 µM
[18]
  effect on ADT activity: not substantially affected
[19]
  effect on ADT activity: not substantially affected
[20]
  IC50: 184 ± 24.7 µM
[21]
  IC50: > 100 µM
[22]
  Proposed type of inhibition: allosteric; also recorded: Cooperative
[22]; [34]
  IC50: 390 ± 15.4 µM
[23]
  IC50: 17.5 ± 3.7 µM
[24]
  Proposed type of inhibition: Uncompetitive
[24]; [34]
  IC50: 47.7 ± 3 µM
[24]; read-out: PDT K i (μM of Phe)
  Ki: 28.1 ± 1 µM
[25]
  IC50: 445 µM
[26]
  decrease in ADT activity: > 90%
[27]
  Proposed type of inhibition: Uncompetitive
[27]; [34]
  IC50: ~36.1 µM and 36.1 µM
[27]; read-out: PDT K i (μM of Phe)
  Ki: 170 ± 16.3 µM
[28]
  IC50: 26 ± 4.8 µM
[29]
  IC50: ~35 µM
[30]
  Proposed type of inhibition: Cooperative
[30]; [34]
  IC50: 320 µM
[31]
  Ki: 550 µM
[32]
  IC50: 333 ± 8 µM
[33]
  IC50: 50 µM
